Measurements published in ChEMBL document CHEMBL4033790, “Design and Synthesis of Novel Deuterated Ligands Functionally Selective for the γ-Aminobutyric Acid Type A Receptor (GABAAR) α6 Subtype with Improved Metabolic Stability and Enhanced Bioavailability” (J Med Chem, 2018).

How the values were obtained:
[1] = Metabolic stability in human liver microsomes assessed as parent compound remaining at 10 uM after 60 mins by LC-MS analysis; assay type: ADME, microsome; settings: read-out: Stability
In short: (§1)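 The 60 min samples of the microsomal incubation (10 μM compound, human or mouse liver microsomes at 0.5 mg/mL, NADPH regenerating system, 37 °C) were analysed by LC-MS. Detection used SIM mode with dual ESI/APCI ionization, calibrated to the retention times and masses of the parent and its O-demethylated metabolites. Peak intensities were measured.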

[2] = Metabolic stability in mouse liver microsomes assessed as parent compound remaining at 10 uM after 60 mins by LC-MS analysis; assay type: ADME, microsome; settings: read-out: Stability; in short: as §1
[3] = Cmax in Wistar rat plasma at 10 mg/kg, ip administered as single dose measured at 5 to 720 mins post dose by HPLC-MS/MS analysis; assay type: ADME, organism-based; parameters: dose 10 mg/kg, route intraperitoneal
In short: (§2)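 Male Wistar rats (250-350 g) given a single 10 mg/kg i.p. dose of a 5 mg/ml suspension in 85% distilled water, 14% propylene glycol, 1% Tween 80. Three rats per time point (5, 20, 60, 180, 720 min). Blood and brain were collected after sacrifice. Drug was recovered by solid phase extraction and quantified by HPLC-MS/MS.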

[4] = Tmax in Wistar rat plasma at 10 mg/kg, ip administered as single dose by HPLC-MS/MS analysis; assay type: ADME, organism-based
In short: (§3)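 Male Wistar rats (250–350 g) received a single i.p. dose of 10 mg/kg as a 5 mg/ml suspension in 85% water, 14% propylene glycol and 1% Tween 80. Three rats per time point were sacrificed at 5, 20, 60, 180 and 720 min for plasma and brain. Samples were cleaned up by solid-phase extraction and quantified by HPLC-MS/MS.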

[5] = AUC (0 to 12 hrs) in Wistar rat plasma at 10 mg/kg, ip administered as single dose by HPLC-MS/MS analysis; assay type: ADME, organism-based; parameters: time < 12 hr, dose 10 mg/kg, route intraperitoneal
[6] = Terminal elimination half-life in Wistar rat plasma at 10 mg/kg, ip administered as single dose by HPLC-MS/MS analysis; assay type: ADME, organism-based; settings: read-out: beta t1/2 (converted); in short: as §3
[7] = Cmax in Wistar rat brain at 10 mg/kg, ip administered as single dose measured at 5 to 720 mins post dose by HPLC-MS/MS analysis; assay type: ADME, organism-based; parameters: dose 10 mg/kg, route intraperitoneal; in short: as §2
[8] = Tmax in Wistar rat brain at 10 mg/kg, ip administered as single dose by HPLC-MS/MS analysis; assay type: ADME, organism-based; in short: as §3
Brain [9] = assay: AUC (0 to 12 hrs) in Wistar rat brain at 10 mg/kg, ip administered as single dose by HPLC-MS/MS analysis; assay type: ADME, organism-based; parameters: dose 10 mg/kg, time < 12 hr, route intraperitoneal; settings: in vivo
[10] = Terminal elimination half-life in Wistar rat brain at 10 mg/kg, ip administered as single dose by HPLC-MS/MS analysis; assay type: ADME, organism-based; settings: read-out: beta t1/2 (converted); in short: as §3
[11] = Cmax in Wistar rat plasma at 2 mg/kg administered as single dose via oral gavage measured at 5 to 1440 mins post dose by HPLC-MS/MS analysis; assay type: ADME, organism-based; parameters: dose 2 mg/kg, route oral
In short: (§4)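 Absolute oral bioavailability study in Wistar rats: single 2 mg/kg dose by oral gavage or IV, using nanoemulsion formulations. Three rats per time point (5, 30, 120, 480, 1440 min). Plasma and brain were extracted by solid phase extraction and levels measured by HPLC-MS/MS. Bioavailability was calculated from plasma AUC for the two routes.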

[12] = Tmax in Wistar rat plasma at 2 mg/kg administered as single dose via oral gavage by HPLC-MS/MS analysis; assay type: ADME, organism-based
In short: (§5)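 Male Wistar rats (250–350 g) received a single 2 mg/kg dose, by oral gavage or IV, from nanoemulsion formulations. Three rats per time point were sampled for plasma and brain at 5, 30, 120, 480 and 1440 min. Compound levels were measured by HPLC-MS/MS after solid-phase extraction; oral bioavailability was derived from plasma AUCs for the two routes.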

[13] = AUC (0 to 24 hrs) in Wistar rat plasma at 2 mg/kg administered as single dose via oral gavage by HPLC-MS/MS analysis; assay type: ADME, organism-based; parameters: dose 2 mg/kg, time < 24 hr, route oral
[14] = Terminal elimination half-life in Wistar rat plasma at 2 mg/kg administered as single dose via oral gavage by HPLC-MS/MS analysis; assay type: ADME, organism-based; settings: read-out: beta t1/2 (converted); in short: as §5
[15] = Cmax in Wistar rat plasma at 2 mg/kg, iv administered as single dose measured at 5 to 1440 mins post dose by HPLC-MS/MS analysis; assay type: ADME, organism-based; parameters: dose 2 mg/kg, route intravenous; in short: as §4
[16] = Tmax in Wistar rat plasma at 2 mg/kg, iv administered as single dose by HPLC-MS/MS analysis; assay type: ADME, organism-based; in short: as §5
[17] = AUC (0 to 24 hrs) in Wistar rat plasma at 2 mg/kg, iv administered as single dose by HPLC-MS/MS analysis; assay type: ADME, organism-based; parameters: dose 2 mg/kg, time < 24 hr, route intravenous
[18] = Terminal elimination half-life in Wistar rat plasma at 2 mg/kg, iv administered as single dose by HPLC-MS/MS analysis; assay type: ADME, organism-based; settings: read-out: beta t1/2 (converted); in short: as §5
[19] = Cmax in Wistar rat brain at 2 mg/kg administered as single dose via oral gavage measured at 5 to 1440 mins post dose by HPLC-MS/MS analysis; assay type: ADME, organism-based; parameters: dose 2 mg/kg, route oral
In short: (§6)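 Male Wistar rats (250-350 g) received a single 2 mg/kg dose, nanoemulsion formulation, by oral gavage or IV. Three rats per time point (5, 30, 120, 480, 1440 min); plasma and brain collected. Compound extracted by solid-phase extraction and quantified by HPLC-MS/MS. Absolute oral bioavailability was calculated from plasma AUC after the two routes.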

[20] = Tmax in Wistar rat brain at 2 mg/kg administered as single dose via oral gavage by HPLC-MS/MS analysis; assay type: ADME, organism-based; in short: as §5
Brain [21] = assay: AUC (0 to 24 hrs) in Wistar rat brain at 2 mg/kg administered as single dose via oral gavage by HPLC-MS/MS analysis; assay type: ADME, organism-based; parameters: time < 24 hr, dose 2 mg/kg, route oral; settings: in vivo
[22] = Terminal elimination half-life in Wistar rat brain at 2 mg/kg administered as single dose via oral gavage by HPLC-MS/MS analysis; assay type: ADME, organism-based; settings: read-out: beta t1/2 (converted); in short: as §5
[23] = Cmax in Wistar rat brain at 2 mg/kg, iv administered as single dose measured at 5 to 1440 mins post dose by HPLC-MS/MS analysis; assay type: ADME, organism-based; parameters: dose 2 mg/kg, route intravenous; in short: as §4
[24] = Tmax in Wistar rat brain at 2 mg/kg, iv administered as single dose by HPLC-MS/MS analysis; assay type: ADME, organism-based; in short: as §5
Brain [25] = assay: AUC (0 to 24 hrs) in Wistar rat brain at 2 mg/kg, iv administered as single dose by HPLC-MS/MS analysis; assay type: ADME, organism-based; parameters: time < 24 hr, dose 2 mg/kg, route intravenous; settings: in vivo
[26] = Terminal elimination half-life in Wistar rat brain at 2 mg/kg, iv administered as single dose by HPLC-MS/MS analysis; assay type: ADME, organism-based; settings: read-out: beta t1/2 (converted); in short: as §6
[27] = Ratio of brain AUC (0 to t) to plasma AUC (0 to t), Kp of the compound in Wistar rat at 10 mg/kg, ip administered as single dose by HPLC-MS/MS analysis; assay type: ADME, organism-based
Rattus norvegicus = assay: Hyperlocomotor activity in Wistar rat assessed as total distance travelled at 3 to 10 mg/kg, ip after 60 mins; assay type: ADME, organism-based; settings: in vivo, 1 h
Mus musculus = assay: Hyperlocomotor activity in C57BL/6 mouse assessed as total distance travelled at 3 to 10 mg/kg, ip after 60 mins; assay type: ADME, organism-based; settings: in vivo, 1 h
[28] = Oral bioavailability in Wistar rat plasma at 2 mg/kg administered as single dose via gavage by HPLC-MS/MS analysis; assay type: ADME, organism-based; in short: as §6
Brain [29] = assay: Oral bioavailability in Wistar rat brain at 2 mg/kg administered as single dose via gavage by HPLC-MS/MS analysis; assay type: ADME, organism-based; settings: in vivo; in short: as §6

SMILES | remaining at 1 h, 10 µM [1] [%] | remaining at 1 h, 10 µM [2] [%] | Cmax [3] [ng/mL] | Tmax [4] [h] | AUC(0-t) at 12 h [5] [ng·h/mL] | half-life [6] [h] | Cmax [7] [ng/g] | Tmax [8] [h] | AUC (Brain [9]) [ng·h/g] | half-life [10] [h] | Cmax [11] [ng/mL] | Tmax [12] [h] | AUC(0-t) at 24 h [13] [ng·h/mL] | half-life [14] [h] | Cmax [15] [ng/mL] | Tmax [16] [h] | AUC(0-t) at 24 h [17] [ng·h/mL] | half-life [18] [h] | Cmax [19] [ng/g] | Tmax [20] [h] | further results
COc1ccc(-n2nc3c4ccc(OC)cc4[nH]cc-3c2=O)cc1 | 86.1 | 80.3 | 5050 | 1 | 28800 | 1.51 | 352 | 2.33 | 2177.98 | 1.96 | 173 | 2 | 1270 | 9 | 597 | 0 | 1890 | 5.29 | 67.3 | 1.5 | AUC (Brain [21]): 708.21 ng·h/g; half-life [22]: 12.7 h; Cmax [23]: 84.5 ng/g; Tmax [24]: 0.86 h; AUC (Brain [25]): 857.8 ng·h/g; half-life [26]: 10.9 h; Kp [27]: 0.08; Activity (Rattus norvegicus): Toxic; Activity (Mus musculus): Toxic; bioavailability [28]: 66.9%; F (Brain [29]): 82.6%
[2H]C([2H])([2H])Oc1ccc(-n2nc3c4ccc(OC)cc4[nH]cc-3c2=O)cc1 | 91.7 | 92.8 | 4430 | 1.67 | 24200 | 3.54 | 587 | 2.33 | 3350.72 | 2.28 | 222 | 5.5 | 3000 | 1.4 | 728 | 0 | 3000 | 1.95 | 67.3 | 3.5 | AUC (Brain [21]): 513.12 ng·h/g; half-life [22]: 4.2 h; Cmax [23]: 71.9 ng/g; Tmax [24]: 1.36 h; AUC (Brain [25]): 573.46 ng·h/g; half-life [26]: 4.34 h; Kp [27]: 0.13; Activity (Rattus norvegicus): Toxic; Activity (Mus musculus): Toxic; bioavailability [28]: 100%; F (Brain [29]): 89.5%
